# Reference: ChEMBL document CHEMBL1156527, “Potent D-peptide inhibitors of HIV-1 entry” (Proc Natl Acad Sci U S A, 2007)
# Calls of active or inactive are those of the source. The rule behind the calls is not given here.
# Legend:
# [1] = tested on: Human immunodeficiency virus 1; experiment: Antiviral activity against HIV1 HXB2 in HOS-CD4-CXCR4 cells by viral infectivity assay; format: functional, organism-based; details: Human immunodeficiency virus 1, HXB2
# Procedure, shortened: (§1)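 Single-cycle pseudovirion entry assay. HXB2 pseudovirions were used on HOS-CD4-CXCR4 cells, and BaL or JRFL on HOS-CD4-CCR5 cells. 8 μg/ml DEAE-Dextran served as fusion enhancer, and medium was changed ≈24 h post-infection. DMSO-dissolved samples were run at 1% final DMSO against a 1% DMSO uninhibited control. IC50 comes from duplicate assays. Toxicity was checked microscopically and by luciferase with VSV-G pseudotyped virions, where a >10% loss meant toxicity.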
# [2] = tested on: Human immunodeficiency virus 1; experiment: Antiviral activity against HIV1 JRFL in HOS-CD4-CCR5 cells by viral infectivity assay; format: functional, organism-based; details: Human immunodeficiency virus 1, JRFL; procedure, shortened: as §1
# [3] = tested on: Human immunodeficiency virus 1; experiment: Antiviral activity against HIV1 BaL in HOS-CD4-CCR5 cells by viral infectivity assay; format: functional, organism-based; details: Human immunodeficiency virus 1, BaL; procedure, shortened: as §1
# HOS = experiment: Cytotoxicity in VSV-G pseudotyped virion infected human HOS-CD4-CXCR4 cells assessed as luciferase level at 100 uM after 24 hrs; format: cell-based
# Procedure, shortened: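 Single-cycle infection in HOS-CD4 target cells with VSV-G-pseudotyped luciferase virions in the presence of peptide, using 8 μg/ml DEAE-Dextran as fusion enhancer. Media were changed about 24 h after infection. DMSO-dissolved samples were run at 1% final DMSO against a 1% DMSO uninhibited control. A luciferase drop of more than 10% counted as cytotoxicity, alongside microscopic inspection at about 24 h.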
# [4] = Binding affinity to HIV1 N-trimer gp41 mimic IZN36 by surface plasmon resonance analysis
# [5] = tested on: Human immunodeficiency virus 1; experiment: Antiviral activity against HIV1 JRFL in HOS-CD4-CCR5 cells at 100 uM by viral infectivity assay; format: functional, organism-based
# Procedure, shortened: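 JRFL pseudovirions were tested in single-cycle infection of HOS-CD4-CCR5 cells with 8 μg/ml DEAE-Dextran and a medium change ≈24 h post-infection. Inhibition was scored at 100 μM. DMSO-dissolved samples were at 1% final DMSO, normalized to a 1% DMSO control.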
Structure (SMILES),IC50 [1],IC50 [2],IC50 [3],Activity (HOS),Kd [4],Activity [5]
CC(C)C[C@@H](NC(=O)[C@@H](CC(C)C)NC(=O)[C@@H](CCC(=O)O)NC(=O)[C@@H](CS)NC(=O)[C@@H](C)NC(=O)CNC(=O)[C@@H](CCCCN)NC(=O)[C@H](N)CCCCN)C(=O)NCC(=O)N[C@H](Cc1c[nH]c2ccccc12)C(=O)N[C@H](CCC(=O)O)C(=O)N[C@H](Cc1c[nH]c2ccccc12)C(=O)N[C@H](C)C(=O)N[C@H](Cc1c[nH]c2ccccc12)C(=O)N[C@H](CC(C)C)C(=O)N[C@H](CS)C(=O)N[C@H](C)C(=O)N[C@H](C)C(=O)O,9500 nM,> 25000 nM,12000 nM,Toxic,7000 nM,
CC(C)C[C@@H](NC(=O)[C@@H](Cc1c[nH]c2ccccc12)NC(=O)[C@@H](CCCNC(=N)N)NC(=O)[C@@H](Cc1c[nH]c2ccccc12)NC(=O)[C@@H](CCC(=O)O)NC(=O)[C@H]1CCCN1C(=O)[C@@H](Cc1ccc(O)cc1)NC(=O)[C@@H](CC(=O)O)NC(=O)[C@@H](CS)NC(=O)[C@@H](C)NC(=O)CNC(=O)[C@@H](CCCCN)NC(=O)[C@H](N)CCCCN)C(=O)N[C@H](CS)C(=O)N[C@H](C)C(=O)N[C@H](C)C(=O)O,2600 nM,,,,170 nM,
CC(C)C[C@@H](NC(=O)[C@@H](Cc1c[nH]c2ccccc12)NC(=O)[C@@H](CCCNC(=N)N)NC(=O)[C@@H](Cc1c[nH]c2ccccc12)NC(=O)[C@@H](CCC(=O)O)NC(=O)[C@H]1CCCN1C(=O)[C@@H](Cc1ccc(O)cc1)NC(=O)[C@@H](CC(=O)O)NC(=O)[C@@H](CS)NC(=O)[C@@H](C)NC(=O)CNC(=O)[C@H](N)CCCCN)C(=O)N[C@H](CS)C(=O)N[C@H](C)C(=O)N[C@H](C)C(=O)O,1300 nM,66000 nM,,,130 nM,
CC(C)C[C@@H](NC(=O)[C@@H](Cc1c[nH]c2ccccc12)NC(=O)[C@@H](CCC(N)=O)NC(=O)[C@@H](Cc1c[nH]c2ccccc12)NC(=O)[C@@H](CCC(=O)O)NC(=O)[C@@H](CCCCN)NC(=O)[C@@H](Cc1ccc(O)cc1)NC(=O)[C@@H](CC(=O)O)NC(=O)[C@@H](CS)NC(=O)[C@@H](C)NC(=O)CNC(=O)[C@H](N)CCCCN)C(=O)N[C@H](CS)C(=O)N[C@H](C)C(=O)N[C@H](C)C(=O)O,1700 nM,110000 nM,,,170 nM,
CC(C)C[C@@H](NC(=O)[C@@H](Cc1c[nH]c2ccccc12)NC(=O)[C@@H](CCCNC(=N)N)NC(=O)[C@@H](Cc1c[nH]c2ccccc12)NC(=O)[C@@H](CCC(=O)O)NC(=O)[C@H]1CCCN1C(=O)[C@@H](CO)NC(=O)[C@@H](CCC(=O)O)NC(=O)[C@H](CS)NC(=O)[C@@H](C)NC(=O)CNC(=O)[C@@H](CCCCN)NC(=O)[C@H](N)CCCCN)C(=O)N[C@@H](CS)C(=O)N[C@H](C)C(=O)N[C@H](C)C(=O)O,,,,,,inactive
CC(C)C[C@@H](NC(=O)[C@@H](Cc1c[nH]c2ccccc12)NC(=O)[C@@H](CCCNC(=N)N)NC(=O)[C@@H](Cc1c[nH]c2ccccc12)NC(=O)[C@@H](CCC(=O)O)NC(=O)[C@H]1CCCN1C(=O)[C@@H](CO)NC(=O)[C@@H](CCC(=O)O)NC(=O)[C@@H](CS)NC(=O)[C@@H](C)NC(=O)CNC(=O)[C@@H](CCCCN)NC(=O)[C@H](N)CCCCN)C(=O)N[C@H](CS)C(=O)N[C@H](C)C(=O)N[C@H](C)C(=O)O,2200 nM,,,,,
CC(C)C[C@@H](NC(=O)[C@@H](Cc1c[nH]c2ccccc12)NC(=O)[C@@H](CCC(N)=O)NC(=O)[C@@H](Cc1c[nH]c2ccccc12)NC(=O)[C@@H](CCC(=O)O)NC(=O)[C@H]1CCCN1C(=O)[C@@H](Cc1ccc(O)cc1)NC(=O)[C@@H](CC(=O)O)NC(=O)[C@@H](CS)NC(=O)[C@@H](C)NC(=O)CNC(=O)[C@H](N)CCCCN)C(=O)N[C@H](CS)C(=O)N[C@H](C)C(=O)N[C@H](C)C(=O)O,620 nM,24000 nM,2200 nM,,80 nM,
